Measurements taken from publication PMC3477254 (ACS chemical biology, 2012).
Entries after “also recorded” stand apart in the source; their conditions may differ.

Columns and labels:
[1] = system: cardiac troponin T (cTNT) alternative splicing in COS7 cells; experiment: cTNT mini-gene splicing control; type: cell-based; details: 500 µM; splicing not regulated by Sam68
Summary of the method: (§1)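 COS7 cells were co-transfected with the 60 CGG-repeat mini-gene and a PLEKHH2 or cTNT mini-gene, whose splicing is not under Sam68 control. Compound treatment and RT-PCR followed the same procedure: medium with test compound for 16–24 h, total RNA extraction, reverse transcription, 25–30 PCR cycles, then gel separation and quantification of the splice isoforms.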

DGCR8Δ = experiment: Competition dialysis, DGCR8Δ; type: binding; details: 2 µM protein, 0.7 µM ligand
Summary of the method: (§2)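 2 µM RNA or DGCR8Δ protein was placed in dialysis units (MWCO 2,000) immersed in 0.7 µM ligand. Two buffer-only units were tracked by absorbance to confirm equilibration. SDS was then added to 1% final, and absorbance gave total ligand inside the units and free ligand in the dialysate. Bound ligand was calculated as total minus free.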

r(CGG)12-DGCR8Δ complex = experiment: TR-FRET protein displacement assay; type: biochemical
[2] = system: SMN2 exon 7 alternative splicing in COS7 cells; experiment: SMN2 pre-mRNA splicing by RT-PCR in FXTAS cell model; type: cell-based
Summary of the method: (§3)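 COS7 cells were grown in DMEM with 10% FBS and GlutaMax. At 90–95% confluency they were transfected with equal amounts of a plasmid carrying 60 CGG repeats and an SMN2 or Bcl-x mini-gene. About 5 h later, medium containing test compound replaced the transfection mix. After 16–24 h, total RNA was extracted with on-column DNase digestion. Roughly 300 ng was reverse transcribed and 150 ng went to PCR for 25–30 cycles. Isoforms were gel-separated, imaged and quantified.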

r(CGG)12 = experiment: Competition dialysis, r; type: binding; details: 2 µM RNA, 0.7 µM ligand
Summary of the method: as §2

[3] = molecular target: RNA containing one 5’CGG/3’GGC motif (1x1 nucleotide GG internal loop); experiment: RNA-binding assay via Hoechst 33258 dye displacement; details: competition with Hoechst 33258 (1 µM), RNA 1 µM
Summary of the method: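 RNA was annealed at 60 °C for 5 min in phosphate buffer (8 mM Na₂HPO₄ pH 7.0, 185 mM NaCl, 0.1 mM EDTA, BSA), then slow-cooled. Titrating RNA into 1000 nM Hoechst 33258 (ex 360/40, em 460/40 nm) gave the dye Kd. Test compound was then titrated into 1 µM RNA plus 1 µM Hoechst. Loss of fluorescence was fit to a competitive binding equation to obtain Kd.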

[4] = system: r(CGG)^exp nuclear foci in COS7 cells; experiment: FISH assay of r; type: cell-based; details: COS7 cells expressing r(CGG)60 and GFP
Summary of the method: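 COS7 cells on coverslips were co-transfected with r(CGG)60 and GFP plasmids, then treated with test compound. Cells were fixed in 4% paraformaldehyde for 15 min and permeabilized with 0.5% Triton X-100. They were prehybridized for 30 min in 2X SSC/40% formamide, then hybridized for 2 h with a (CCG)8-Cy3 DNA probe. After DAPI counterstaining, cells were imaged by confocal or fluorescence microscopy; only GFP-positive cells were scored for nuclear foci.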

[5] = system: PLEKHH2 alternative splicing in COS7 cells; experiment: PLEKHH2 mini-gene splicing control; type: cell-based; details: 500 µM; splicing not regulated by Sam68
Summary of the method: as §1

[6] = system: Bcl-x exon 2 alternative splicing in COS7 cells; experiment: Bcl-x pre-mRNA splicing by RT-PCR in FXTAS cell model; type: cell-based
Summary of the method: as §3

fully paired RNAs = experiment: Competition dialysis, fully paired RNAs; type: binding; details: 2 µM RNA, 0.7 µM ligand
Summary of the method: as §2

[7] = COS7 cells expressing r(CGG)60, 100 µM
[8] = COS7 cells expressing r(CGG)60, 500 µM
[9] = cells that do not express r(CGG)60

Cc1c2cc[n+](CCN3CCCCC3)cc2c(C)c2c1[nH]c1ccc(O)cc12 [1a, 9-hydroxy-5,11-dimethyl-2-(2-(piperidin-1-yl)ethyl)-6H-pyrido[4,3-b]carbazol-2-ium]
Effect on cTNT alternative splicing [1]: did not affect | Binding to DGCR8Δ (DGCR8Δ): very little binding | Percentage displacement at 25 µM (r(CGG)12-DGCR8Δ complex; 25 µM compound, protein displaced from r(CGG)12): 85 ± 1% | IC50 (r(CGG)12-DGCR8Δ complex; read-out: IC50 for disruption of the r(CGG)12-DGCR8Δ complex, TR-FRET assay): 13 ± 0.4 µM | Improvement of SMN2 splicing defects ([2]; COS7 cells expressing r(CGG)60, 20 µM): improvement of SMN2 splicing defects can be observed | SMN2 pre-mRNA splicing level relative to wild type [2, 7]: approximately 70 % of wild type | SMN2 pre-mRNA splicing [2, 8]: restores pre-mRNA splicing to levels wild type | SMN2 pre-mRNA splicing defects ([2]; COS7 cells, CGG 60X mini-gene, Figure 4A): improves SMN2 pre-mRNA splicing defects | Effect on SMN2 splicing [2, 9]: No statistically significant effect | Binding to r(CGG)12 (r(CGG)12): binds tightly | Kd [3]: 0.076 ± 0.004 µM | Size and number of r(CGG)exp nuclear foci [4]: reduces the size and the number of foci; also recorded: decreases r(CGG)^exp-protein aggregates | Effect on PLEKHH2 alternative splicing [5]: did not affect | Improvement of Bcl-x splicing dysregulation [6, 7]: Statistically significant improvement | Bcl-x splicing [6, 8]: restoration of wild type splicing patterns | Bcl-x pre-mRNA splicing defects ([6]; COS7 cells, CGG 60X mini-gene, Figure 4B): improves Bcl-x pre-mRNA splicing defects | Effect on Bcl-x splicing [6, 9]: No statistically significant effect | Amount of ligand partitioned into fully paired RNAs relative to r(CGG)12 (fully paired RNAs): less than half
